Source: PubChem
Compounds with a hit are over-represented: about 3.7% of the library has one in this group of screens.
Kir21 inh: Kir2.1 (mouse) channel inhibition | HEK293-Kir2.1, FluxOR thallium flux fluorescence; hits give low values | B-score at 10 µM | actives 0.85% (n = 310,000) | AID 1672;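 active = fluorescence ratio B-score at or below minus 3 SD of library scores, with starting-brightness B-score within 2 SD, cut at about -4.2 in these data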;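 also: channel flux triggered by added potassium and thallium sulfate stimulus; B-score of peak minus minimum fluorescence over baseline after thallium stimulus; more negative B-score means stronger Kir2.1 block with less thallium influx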
KCNQ1 act: potentiates or activates the human KCNQ1 potassium channel | P51787 | CHO-K1 KCNQ1, thallium flux FluxOR fluorescence; hits give high values | B-score at 10 µM | actives 0.35% (n = 310,000) | AID 2648;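 active = fluorescence ratio B-score, a plate-corrected score, at least three library SD, with initial intensity B-score within 5 SD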
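Test system: CHO-K1 cells stably expressing KCNQ1 / Medium: assay buffer / Also added: depolarizing K+/Tl+ stimulus, K2SO4 and Tl2SO4 each 12.5 mM in 5x stock / Incubation: 90 min dye loading and 20 min compound exposure, both at room temperature / Signal: thallium influx via FluxOR fluorescence, kinetic imaging / Evaluation: B score of baseline-normalized fluorescence ratio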
KCNQ1 block: blocks the human KCNQ1 potassium channel. P51787. B-score at 10 µM. actives 1.3% (n = 310,000). AID 2642. CHO-K1 KCNQ1, FluxOR thallium flux fluorescence; hits give high values;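 active = compounds whose thallium flux B-score, printed positive for inhibition, exceeds three library SD while starting fluorescence stays within three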;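 also: channel opened by potassium depolarization with thallium stimulus after 20 min compound exposure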
hERG protect: compounds protecting human hERG from proarrhythmic drug block | Q12809 | CHO-hERG, FluxOR thallium flux, dofetilide IC70 present | activation (rescue from dofetilide block), less the hit threshold, % at 10 µM | actives 0.51% (n = 310,000) | AID 1511;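 active = activation above the mean of controls blocked by dofetilide plus 5 SD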;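 also: thallium influx through hERG after potassium depolarization seen as dye fluorescence rise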
Target sequence (Q12809 whole entry, looked up): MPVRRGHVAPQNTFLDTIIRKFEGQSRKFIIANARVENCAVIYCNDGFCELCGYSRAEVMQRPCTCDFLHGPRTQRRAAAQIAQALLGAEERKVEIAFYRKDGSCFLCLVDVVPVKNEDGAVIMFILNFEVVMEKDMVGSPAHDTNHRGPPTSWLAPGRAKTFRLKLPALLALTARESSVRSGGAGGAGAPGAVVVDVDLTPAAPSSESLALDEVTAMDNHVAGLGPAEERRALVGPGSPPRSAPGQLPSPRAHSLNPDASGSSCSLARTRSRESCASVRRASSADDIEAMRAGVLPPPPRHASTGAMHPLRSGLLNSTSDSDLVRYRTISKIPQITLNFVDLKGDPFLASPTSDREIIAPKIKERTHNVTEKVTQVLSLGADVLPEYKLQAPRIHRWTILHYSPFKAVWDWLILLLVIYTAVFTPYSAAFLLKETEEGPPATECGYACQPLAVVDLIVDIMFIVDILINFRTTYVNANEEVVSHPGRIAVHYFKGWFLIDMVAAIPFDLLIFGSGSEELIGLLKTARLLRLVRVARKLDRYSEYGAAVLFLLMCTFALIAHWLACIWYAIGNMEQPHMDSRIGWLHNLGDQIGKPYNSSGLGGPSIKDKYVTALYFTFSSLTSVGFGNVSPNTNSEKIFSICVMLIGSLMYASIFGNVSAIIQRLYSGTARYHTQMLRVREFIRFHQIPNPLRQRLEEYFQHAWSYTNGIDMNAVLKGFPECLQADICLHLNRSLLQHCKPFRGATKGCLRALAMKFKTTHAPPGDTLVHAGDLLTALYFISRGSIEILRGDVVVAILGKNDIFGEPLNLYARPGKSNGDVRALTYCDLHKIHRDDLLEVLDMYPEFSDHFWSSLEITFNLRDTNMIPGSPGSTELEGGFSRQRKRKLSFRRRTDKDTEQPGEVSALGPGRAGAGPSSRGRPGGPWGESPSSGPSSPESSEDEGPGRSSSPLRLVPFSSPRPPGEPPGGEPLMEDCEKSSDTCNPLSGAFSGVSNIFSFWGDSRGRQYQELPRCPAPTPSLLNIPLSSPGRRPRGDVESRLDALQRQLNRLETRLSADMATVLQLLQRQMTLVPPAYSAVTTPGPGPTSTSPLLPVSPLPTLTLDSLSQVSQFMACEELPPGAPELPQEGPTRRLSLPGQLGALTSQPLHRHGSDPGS
KCNK9 inh-1: inhibitors of human KCNK9 two-pore domain potassium channel; HEK293 KCNK9, FluxOR thallium flux fluorescence; hits give low values; actives 1.2% (n = 310,000); B-score at 10 µM;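 active = ratio B-score over 3 SD below the library mean, with starting fluorescence within 5 SD of its mean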;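 also: negative B-score means less thallium flux so channel inhibition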
KCNK3 block: human KCNK3 channel inhibition, primary screen; B-score at 10 µM; AID 602410; actives 0.84% (n = 340,000); CHO-KCNK3 thallium flux, FluxOR fluorescence; hits give low values;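 active = B-score under library mean minus 4 SD, starting fluorescence ratio at most library mean plus 5 SD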;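 also: more negative B-score means stronger inhibition of thallium flux through KCNK3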
hERG ctr: blocks human hERG, in counter-screen for Kir2.1 inhibitors; shares compounds with Kir21 inh; hERG-expressing cells, thallium flux; inhibition, % at 10 µM; actives 20% (n = 320);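 also: host cells are CHO cells stably expressing hERG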
KCNK9 inh-2: tests whether Kir2.1 inhibitors also affect human KCNK9 | actives 5% (n = 320) | shares compounds with Kir21 inh | KCNK9-expressing cells, ion flux inhibition | inhibition, % at 10 µM
Kir2-1 patch inh: inhibitors of mouse Kir2.1 potassium channel | shares compounds with Kir21 inh | Kir2.1 cells, automated patch-clamp current inhibition | actives 71% (n = 320) | inhibition, % at 25 µM
Starred values were filed as active, the others as inactive; i = inactive; . = no result shown. Unless noted, no rule for the calls is given here.

SMILES	Kir21 inh	KCNQ1 act	KCNQ1 block	hERG protect	KCNK9 inh-1	KCNK3 block	hERG ctr	KCNK9 inh-2	Kir2-1 patch inh
Nc1nc(C2CCCN2S(=O)(=O)c2ccc(Cl)cc2)cs1 (stereo unspecified)	-6.57*	i	i	-4.3	i	i	i	i	13.9%*
CCOC(=O)/C(=C\C=C\c1ccccc1)NC(=O)c1ccccc1	-0.71	i	i	-8.0	i	i	.	.	.
Cc1ccc(CSc2nnc(CCCCCNC(=O)OC(C)(C)C)o2)cc1	-3.07	i	i	-8.5	i	i	.	.	.
Nc1ccc2nc(SCc3ccccc3F)sc2c1	-2.44	i	i	-11.2	i	i	.	.	.
O=C(N/N=C/C1CC=CCC1)c1ccc(Cl)cc1O (stereo unspecified)	-0.1	i	i	-7.9	i	i	.	.	.
Cc1cc(C)c(C(=O)CN2C(=O)NC3(CCCCCC3)C2=O)cc1C	2.05	i	i	-5.1	i	i	.	.	.
CC(=O)c1cccc(N(CC(=O)Nc2ccc(S(=O)(=O)N3CCOCC3)cc2)S(C)(=O)=O)c1	2.9	i	i	-7.2	i	i	.	.	.
Cc1ccc(OCC(O)CNCc2ccc(F)cc2)cc1 (stereo unspecified)	-8.84*	i	i	-8.2	i	i	i	i	77.2%*
O=C(NNC(=O)c1ccccc1-n1cccc1)c1ccc(Cl)cc1	0.16	i	i	-9.6	i	i	.	.	.
CCNC(=S)/N=C(/Nc1ccccc1)Nc1nc(C)cc(C)n1	2.49	i	i	-7.7	i	i	i	i	i
CC(C)(C)OC(=O)NCCc1nnc(SCc2ccc(Cl)cc2)o1	-16.2*	i	i	-17.6	i	i	i	i	73.8%*
CC1=C(Nc2ccc(C(=O)O)cc2)C(=O)c2ccccc2C1=O	-0.82	i	i	0.9	i	i	.	.	.
CCOc1cc(/C=C2/NC(=O)N(CC(=O)OC)C2=O)ccc1O	2.72	i	i	-11.2	i	i	.	.	.
CCn1c(CNc2ccc(Cl)cc2)nnc1SCc1ccccc1	-6.2*	i	i	-5.6	i	i	i	i	i
Cc1ccc(NC(=O)c2cc(C)n(-c3cccc(C)c3)c2C)cc1	0.15	i	i	-11.1	i	i	.	.	.
Cc1cc(C)c2c(CN3CCN(Cc4ccccc4)CC3)cc(=O)oc2c1C	0.56	i	i	-10.4	i	i	.	.	.
COc1cccc(CNc2ccc3[nH]c(=O)[nH]c3c2)c1OCc1ccccc1F	-7.44*	i	i	-15.2	i	i	i	i	2.2%*
CC(C)Oc1ccccc1NC(=O)CSc1nc2ccccc2c(=O)n1C	-8.86*	i	i	-8.3	i	i	i	i	9.9%*
COc1ccccc1NC(=O)NC1(C(=O)NCC2CCCO2)CCCCC1 (stereo unspecified)	0.07	i	i	-9.0	i	i	.	.	.
COc1ccc(CCNC(=O)CCCCCn2c(SCC(N)=O)nc3cc4c(cc3c2=O)OCO4)cc1OC	-0.4	i	i	-10.7	i	i	.	.	.
CSc1ccccc1NC(=O)Nc1ccc(F)c(Cl)c1	0.7	i	i	-11.3	i	i	.	.	.
CCn1c(CSc2nc3ccccc3s2)nnc1SCC(=O)NCC(=O)OC	-0.63	i	i	-12.2	i	i	.	.	.
CCN(c1cccc(C)c1)S(=O)(=O)c1ccc2c(c1)NC(=O)CS2	-5.88*	i	i	-9.0	i	i	i	i	i
Cc1c(NC(=O)CCc2ccccc2)cccc1[N+](=O)[O-]	-2.87	i	i	-2.5	i	i	.	.	.
COc1ccc(F)cc1S(=O)(=O)N1CC(C)CC(C)C1 (stereo unspecified)	-6.23*	i	i	-10.4	i	i	i	i	36.9%*
SMILES	Kir21 inh	KCNQ1 act	KCNQ1 block	hERG protect	KCNK9 inh-1	KCNK3 block	hERG ctr	KCNK9 inh-2	Kir2-1 patch inh
CCOc1ccc(C(C)=O)cc1CSc1nnnn1-c1ccc(O)cc1	-8.42*	i	i	-12.1	i	i	i	i	24.5%*
C=CCN1C(=O)C(O)(CC(=O)c2ccco2)c2cc(Br)ccc21 (stereo unspecified)	-1.78	i	i	-11.8	i	i	.	.	.
CCc1ccc(Nc2n[n+](-c3ccccc3)c(/C=C/c3ccccc3)s2)cc1	-7.65*	i	12*	-35.2	i	.	68.0%*	i	i
O=S(=O)(Nc1ccccc1N1CCOCC1)c1ccc(F)c(Cl)c1	-12.3*	i	i	-3.4	i	i	i	i	2.6%*
CC(C)OC(=O)NCCOC(=O)Nc1ccccc1Cl	0.06	i	i	-14.3	i	i	.	.	.
COc1ccc(OC)c(C(=O)NC(CC(N)=O)c2ccc(N3CCN(c4ccc(F)cc4)CC3)c([N+](=O)[O-])c2)c1 (stereo unspecified)	1.58	i	i	-8.8	i	i	.	.	.
Cc1ccc(CSc2nnc(CCNC(=O)OC(C)(C)C)o2)cc1	-10.9*	i	i	-7.0	i	i	i	i	59.7%*
CC(C)OCCCNC(=O)c1ccc(NC(=O)C2CCCO2)cc1 (stereo unspecified)	0.04	i	i	-11.7	i	i	.	.	.
CN(C)CC#CCOC(c1ccccc1)c1ccccc1	-6.34*	i	i	0.3	i	i	i	i	44.6%*
CC(=O)N(CC(C)(C)CC=C(C)C)c1ccccc1	-5.86*	i	i	-14.2	i	.	i	i	9.4%*
Cc1ccc(S(=O)(=O)NCC(C)n2nc(C)cc2C)cc1 (stereo unspecified)	-0.09	i	i	0.6	i	i	.	.	.
Cc1cc(NC(=O)CSCC(=O)OC(C)C(=O)c2cc(C)c(C)cc2C)no1 (stereo unspecified)	-6.31*	i	i	-8.6	i	i	i	i	17.6%*
CCCN1CCC(NC23CC4CC(CC(C4)C2)C3)CC1	-9.82*	i	i	-6.9	i	.	i	i	41.1%*
CCCCN1C(=O)C(=Nc2cccc3cnccc23)c2ccccc21	-7.46*	i	i	-13.7	-7.18*	i	i	i	i
CN(CCOc1ccccc1)CC(=O)Nc1ccc([N+](=O)[O-])cc1Cl	-0.38	i	i	-9.9	i	i	.	.	.
COc1ccc2[nH]c(=O)c(CN(C(=O)c3cccnc3)c3ccc(C)c(C)c3)cc2c1	-2.51	i	i	-9.7	i	i	.	.	.
